Reference: ChEMBL document CHEMBL1133865, “Flavonoids: structural requirements for antiproliferative activity on breast cancer cells” (Bioorg Med Chem Lett, 2001)

Tested on: MCF7; call rule not given here
Test: The compound was tested for antiproliferative activity against MCF-7 human breast cancer cells; In active
Type: functional, cell-based
How it was run: (§1)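 MCF-7 human breast cancer cells, MTT assay. Growth inhibition expressed as % of control absorbance after 6 days incubation. IC50 read graphically as the concentration giving a 50% decrease in cell growth. Mean of three experiments; deviations within ±5%.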

| Structure (SMILES) | IC50 |
| --- | --- |
| O=C1CC(c2ccccc2)Oc2c1ccc(O)c2O (stereo not drawn) | Not Active |

Tested on: MCF7
Test: The compound was tested for antiproliferative activity against MCF-7 human breast cancer cells
Type: functional, cell-based
How it was run: as §1

| Structure (SMILES) | IC50 [µM] |
| --- | --- |
| COc1cc(O)c(C(=O)/C=C/c2ccccc2)c(OC)c1 [FLAVOKAWAIN B] | 20 |
| COc1ccc(C(=O)/C=C/c2ccccc2)c(O)c1 | 26.8 |
| COc1cccc2c1C(=O)CC(c1ccccc1)O2 (stereo not drawn) | 35.7 |
| COc1ccc2c(c1)OC(c1ccccc1)CC2=O (stereo not drawn) | 35.7 |
| COc1cc(O)c(C(=O)/C=C/c2ccccc2)c(O)c1 | > 60 |
| O=C(/C=C/c1ccccc1)c1ccc(O)c(O)c1O | 22.2 |
| COc1cc(OC)c2c(c1)OC(c1ccccc1)CC2=O (stereo not drawn) [DIMETHYLPINOCEMBRIN] | 36 |
| O=C(/C=C/c1ccccc1)c1ccccc1O [2'-HYDROXYCHALCONE] | 28.4 |
| O=c1cc(-c2ccccc2)oc2c(O)c(O)ccc12 [7,8-DIHYDROXYFLAVONE] | 27.5 |
| O=C(/C=C/c1ccccc1)c1ccc(O)cc1O [2',4'-DIHYDROXYCHALCONE] | 16.3 |
| COc1ccc(O)c(C(=O)/C=C/c2ccccc2)c1 | 29.2 |
| COc1cccc(O)c1C(=O)/C=C/c1ccccc1 | 18.3 |
